Experimental data of several laboratories.
Each line is one published result; the experiments were not run side by side.
Target: Vascular endothelial growth factor receptor 2 (KDR, Homo sapiens, UniProt P35968)

SMILES	test	quantity	result
CNC(=O)c1cc2c(Oc3ccc(NC(=O)C4(C(=O)Nc5ccc(F)cc5)CC4)cc3)ccnc2cc1OC	enzyme activity, inhibitor, radiometric	IC50	6 nM
CC(C)(C)n1nc(-c2cnc3cc(OC4CC4)ccc3c2)c(C(N)=O)c1N	cell-free assay	IC50	1090 nM
CN1CCN(c2ccc(Nc3ncc4cc(C#N)c(=O)n(C5CCCC5)c4n3)cc2)CC1	enzyme activity, inhibitor	IC50	56.8 nM
Cc1cc(Nc2cc3ncccc3c(N[C@@H]3C[C@H]4CC[C@@H](C3)N4CCC#N)n2)n[nH]1	binding, competition with immobilised ligand	Kd	620 nM
Cc1cc(Nc2cc(CN3CCOCC3)c3nc(C)c(Cc4ccc(Cl)cc4F)n3n2)n[nH]1	enzyme activity, inhibitor, TR-FRET	IC50	109 nM
CC(C)(C)n1nc(-c2ccc3nc(OC4CC4)ccc3c2)c(C(N)=O)c1N	cell-free assay	IC50	450 nM
Cc1ccc(C(=O)Nc2ccc(Oc3cc4cnn(C)c4cc3-c3cn[nH]c3)c(F)c2)c(=O)n1-c1ccc(F)cc1	phosphorylation in cells, inhibitor, AlphaScreen	IC50	347 nM
C=CC(=O)Nc1cccc(CN2C(=O)N(c3c(Cl)c(OC)cc(OC)c3Cl)Cc3cnc(NCCCCN(CC)CC)nc32)c1	binding, competition with immobilised ligand	Kd	210 nM
